Screening results from PubChem BioAssay.
ARNT-TACC3 inh: disrupts binding between human ARNT and TACC3; Q9Y6A5; AlphaScreen His-ARNT PAS-B/GST-TACC3 binding, luminescence; TACC3 fragment carries E629A point mutation; inhibition, % at 9.99 µM; hit rate 0.66% among 390,000; AID 623870;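 active = mean inhibition of replicates at least 50% and at least half of replicates each reaching 50%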;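 note: 0% = complete ARNT plus TACC3 wells and 100% = ARNT alone without TACC3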
CAL PDZ FP-1: human CAL PDZ-peptide interaction inhibition | inhibition, % at 20 µM | Q9HD26 | AID 504414 | hit rate 0.02% among 330,000 | purified CAL PDZ, TMR-peptide fluorescence polarization, 1 h;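 active = highest replicate inhibition of at least 40%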;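 note: plate controls were DMSO neutral control wells for no effect and unlabeled competitor peptide control wells for full effect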
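Material: tagged CAL PDZ protein CerCALP, purified; buffer or medium: sodium phosphate/NaCl buffer pH 7.4 with TCEP, IgG, Thesit; also added: fluorescent TMR peptide probe; schedule: 1 h incubation at room temperature before polarization reading; technique: fluorescence polarization from S- and P-plane intensities, G-factor corrected; control set: unlabelled peptide and DMSO controls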
miR-122 sensor: blocks miR-122 activity in Huh7 sensor cells; Huh7 miR-122 Renilla luciferase sensor, 48 h; neutral wells = 0, positive control = 100; activation (reporter increase), % at 12.5 µM; hit rate 0.3% among 340,000;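 active = mean replicate activation score at least 90 and every replicate individually at or above 90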;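 note: higher luciferase means less miR-122 activity so hits act as miR-122 inhibitors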
CFTR F508del cor: CFTR F508del correction in bronchial cells | activity (quench increase), % at 7.58 µM | hit rate 0.36% among 350,000 | CFBE cells, YFP halide quenching; stimulated with forskolin plus potentiator P3; % fluorescence drop versus neutral controls;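 active = mean added fluorescence quench of at least 8% versus neutral control, with both replicates also reaching 8%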;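 note: cells transiently co-express mutant CFTR-F508del with the halide-sensitive YFP; corrector assay measuring rescue of mutant channel to the surface after 24 h compound exposure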
PGC1a acetyl inh: lowers PGC1a acetylation signal in U2OS cells | AlphaScreen anti-acetyl-lysine; with virally co-expressed GCN5 acetyltransferase | inhibition, % at 15.6 µM | hit rate 0.17% among 350,000;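 active = every replicate shows inhibition of at least 40%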;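 note: 0% = neutral control wells and 100% = positive control wells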
CAL PDZ FP-2: CAL PDZ (human) peptide binding inhibition; purified CAL PDZ, TMR-peptide fluorescence polarization, 1 h; inhibition, % at 24.9 µM; hit rate 0.92% among 300,000;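 active = mean inhibition of at least 30% with at least half of replicates also reaching 30%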;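 note: 0% = DMSO neutral control and 100% = excess unlabeled competitor peptide PRC23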
The depositor's hits bear a star; ? = inconclusive; · = no result shown; + = active, no number; [ ] = another dose, or the depositor's remark. Rows were chosen to be rich in hits. Some 1.7% of all compounds tested hit in one or more screens of this group.

SMILES	ARNT-TACC3 inh	CAL PDZ FP-1	miR-122 sensor	CFTR F508del cor	PGC1a acetyl inh	CAL PDZ FP-2
Cc1nn(Cc2c(Cl)cccc2Cl)c(C)c1NC(=O)c1sc2ccccc2c1Cl	-0.3	0.5	3.7	·	4.5	-2.2
O=C(NCc1ccccc1)c1cc2ccccc2oc1=O	-27.2	3.2	2.8	2.9	·	67.9*
COc1ccc(F)cc1S(=O)(=O)NC1CCCCCC1	1.4	-1.7	104.7*	·	-18.0	1.1
COc1ccc(S(=O)(=O)N2CC[C@@H]3[C@H](CO)N(C)c4ccc(-c5ccc(F)cc5)cc4[C@@H]32)cc1	25.6	·	?	10.6*	1.3	·
CCCCNC(=O)c1ccc(CS(=O)(=O)c2ccccc2OC)o1	-4.7	1.2	0.8	2.1	44.2*	-1.6
C[C@@H]1CN([C@H](C)CO)C(=O)Cc2cc(NC(=O)C3CC3)ccc2O[C@H]1CN(C)Cc1ccccc1	-6.4	·	-5.9[16.7 µM]	-1.1	·	·
Cc1ccc(S(=O)(=O)N(C)C[C@@H]2OCCCC[C@@H](C)Oc3ccc(NS(=O)(=O)c4ccc(Cl)cc4)cc3C(=O)N([C@@H](C)CO)C[C@@H]2C)cc1	-0.8	·	-0.1[16.7 µM]	8.6*	6.6	·
C[C@H]1CCCCO[C@H](CN(C)C(=O)CCCN(C)C)[C@@H](C)CN([C@@H](C)CO)C(=O)c2cc(NS(C)(=O)=O)ccc2O1	-5.0	·	2.4[16.7 µM]	-4.8	1.8	·
CNC(=O)c1cccc(NC(=O)CCCNC(=O)c2ccc(Cl)cc2)c1	-0.2	-1.5	·	-0.3	·	65.6*
O=C(c1cc(-c2ccccc2)on1)N1CCc2ccccc2C1	-13.6	-1.1	·	·	·	3.3
C#CCOCCOCCOCCNc1nc(N2CCN(C(=O)[C@H](CCC(=O)O)n3cc(C(N)CC(C)C)nn3)CC2)nc(N2CCN(C(=O)[C@H](Cc3cc4ccccc4[nH]3)n3cc(C(N)CC(C)C)nn3)CC2)n1 (stereo not given in full)	-3.3	-0.7	-4.5	·	-3.9	-1.9
C[C@@H]1CN([C@@H](C)CO)C(=O)Cc2cc(NC(=O)c3ccncc3)ccc2O[C@H]1CN(C)Cc1ccc(Cl)c(Cl)c1	47.8*	·	-24.0[16.7 µM]	-1.6	2.2	·
Nc1nc(NCc2ccco2)nc(Nc2ccc(F)cc2)c1[N+](=O)[O-]	-0.5	1.1	3.3	0.9	1.1	·
O=C(N/N=C/c1sc2ccccc2c1O)c1ccccc1	61.2*	-0.1	-40.6	·	·	·
C[C@@H]1CN([C@@H](C)CO)C(=O)c2cc(NS(=O)(=O)c3cccs3)ccc2O[C@@H](C)CCCCO[C@@H]1CN(C)S(=O)(=O)c1ccccc1	-9.3	·	-3.0[16.7 µM]	-2.0	1.1	·
COCC#Cc1cnc2c(c1)C(=O)N([C@@H](C)CO)C[C@@H](C)[C@@H](CN(C)C(=O)C1CCCCC1)O2	5.3	·	10.3[16.7 µM]	2.3	-6.0	·
COCC(=O)N(C)C[C@H]1Oc2cc(-c3ccc(C#N)cc3)ccc2S(=O)(=O)N([C@H](C)CO)C[C@H]1C	-6.0	·	-59.1[16.7 µM]	0.1	7.2	·
COC(=O)C1C(O)=C(C=Nc2cccc3ccccc23)C(=O)CC1(C)C (stereo not given)	-0.2	-2.2	·	3.7	·	59.6*
CO[C@@H]1CN(C)C(=O)c2cc(NS(=O)(=O)c3ccccc3C)ccc2OC[C@@H](C)NC[C@@H]1C	-7.4	·	13.7[16.7 µM]	-1.9	-6.0	·
O=C(NCC(c1cccs1)N1CCOCC1)c1ccc(OCc2ccccc2)cc1 (stereo not given)	17.6	-1.2	5.5	9.1*	-9.0	·
COc1ccc(C)cc1Nc1c2c(nc3ccccc13)CCC2	5.8	-0.4	·	13.5*	·	-5.7
CC1CCCCC1NC(=O)CN1C(=O)NC(Cc2ccccc2)(Cc2ccccc2)C1=O (stereo not given)	7.5	-0.3	2.0	·	·	-1.9
CN(C)S(=O)(=O)n1cc(/C=C(\NC(=O)c2ccccc2)C(=O)NCCCn2ccnc2)c2ccccc21	14.4	-1.0	29.7	0.1	-7.1	·
CCOC(=O)C1(Cc2ccccc2)CCCN(C(=O)c2ccc(-n3ccnc3)cc2)C1 (stereo not given)	-4.7	-1.9	-9.8	-5.5	-2.8	37.7*
CN(C)/N=C/C=C1\CC/C(=C\c2ccc(Br)cc2)C1=O	-0.7	-0.6	3.3	·	0.4	48.7*
SMILES	ARNT-TACC3 inh	CAL PDZ FP-1	miR-122 sensor	CFTR F508del cor	PGC1a acetyl inh	CAL PDZ FP-2
COc1cccc(-c2ccc(CC[C@H]3O[C@H]4CC[C@@H](CO)O[C@H]4C[C@@H]3NC(=O)c3cnccn3)cc2)c1	·	·	·	-2.3	-8.2	·
COc1ccc(NC(C)=O)cc1NC(=O)c1ccc(C#N)cc1	-4.3	-1.9	0.6	-3.0	·	30.7*
C[C@H](CO)N1C[C@H](C)[C@@H](CN(C)Cc2ccc(C(=O)Nc3ccccc3N)cc2)OCc2cnnn2CCCC1=O	2.5	·	2.1[16.7 µM]	-1.3	13.2	·
CO[C@H]1CN(C)C(=O)c2cc(NC(=O)c3ccccc3F)ccc2OC[C@@H](C)N(C(C)=O)C[C@@H]1C	-6.8	·	·	3.1	130.3*	·
CCOC(=O)/C(C#N)=C/c1ccc(OCC(=O)Nc2ccc(OC)cc2)c(OC)c1	1.8	-1.2	-13.5	·	·	74.6*
Cn1c(CN2CCCCC2)nc2cc(NC(=O)c3ccccc3Cl)ccc21	-3.0	0.4	0.2	1.8	-1.3	·
COc1cc(-c2noc(C)c2C#Cc2ccccn2)cc(OC)c1OC	·	-1.6	·	10.0*	·	-8.4
Clc1ccc(CNc2ncccn2)cc1	5.5	0.3	-4.7	-3.6	-2.1	4.0
Cc1noc(C)c1S(=O)(=O)Nc1ccc2c(c1)C(=O)N([C@@H](C)CO)C[C@H](C)[C@H](CN(C)Cc1ccc3c(c1)OCO3)OCCCC[C@H](C)O2	-17.9	·	3.1[16.7 µM]	-3.1	25.3	·
COc1cccc(C(=O)Nc2sc3c(c2C#N)CCN(C(C)=O)C3)c1	·	-2.6	·	13.6*	·	-1.6
O=[N+]([O-])c1cc(CN2CCN(c3cccc(C(F)(F)F)c3)CC2)c2cccnc2c1O	·	-0.3	·	-2.9	·	5.9
C[C@@H]1CN([C@@H](C)CO)C(=O)c2cc(NC(=O)Nc3ccc4c(c3)OCO4)ccc2O[C@@H]1CN(C)C(=O)Nc1ccc(F)cc1	17.4	·	-6.0[16.7 µM]	2.2	-0.8	·
COc1ccc(S(=O)(=O)N(C)C[C@H]2OCCCC[C@H](C)Oc3ccc(NS(=O)(=O)c4ccc(C)cc4)cc3C(=O)N([C@H](C)CO)C[C@H]2C)cc1	-1.1	·	-6.2[16.7 µM]	1.3	9.0	·
CC=Cc1ccc2n(c1=O)C[C@H]1[C@H](CO)[C@@H](C(=O)N[C@H](C)c3ccccc3)N(C(=O)c3cnccn3)[C@@H]21 (mixture of isomers)	-8.8	·	·	·	·	·
CCOc1ccc(NS(=O)(=O)c2cc(NC(=O)CCNC(=O)c3ccco3)ccc2OC)cc1	·	-0.8	·	31.9*	·	-8.1
CCOc1ccc(C(=O)/C=C/c2ccc(OC)c(OC)c2)cc1	0.3	-1.5	·	-2.9	·	60.5*
Cc1ccc(S(=O)(=O)N2CCCCC2CCNC(=O)C(=O)NCc2ccccc2)cc1 (stereo not given)	-0.8	-2.4	·	9.8*	·	-2.3
C[C@H](CO)N1C[C@H](C)[C@H](CN(C)CC2CC2)Oc2ccc(NC(=O)C3CCCCC3)cc2CC1=O	-1.4	·	-7.0[16.7 µM]	-0.4	-2.9	·
CC(C)NC(=O)N(C)C[C@H]1OCCCC[C@@H](C)Oc2ccc(NS(=O)(=O)c3ccccc3)cc2C(=O)N([C@H](C)CO)C[C@@H]1C	-4.1	·	-1.0[16.7 µM]	-0.7	8.6	·
CN(CC1COc2ccccc2O1)C(=O)c1cc(COc2c(F)cccc2F)on1 (stereo not given)	-6.5	-0.6	-0.6	-0.6	0.1	57.0*
O=C(Oc1ccc(Cl)c2cccnc12)N1CCOCC1	3.7	-2.3	-5.2	·	·	-19.2
O=[N+]([O-])c1ccc(NN=Cc2ccccc2O)nc1	7.7	0.1	-4.7	-0.9	4.9	42.0*
